Activity and MIC data for seven compounds are collected here from ChEMBL document CHEMBL3232738, “Arabinose 5-phosphate isomerase as a target for antibacterial design: studies with substrate analogues and inhibitors” (2014).

≈ marks a conversion by molar mass, not a printed value. Calls of active or inactive are those of the source. The rule behind the calls is not given here.

In assay [1] the test system is Pseudomonas aeruginosa. In words: Binding affinity to Pseudomonas aeruginosa KdsD expressed Escherichia coli at 5 mM after 2 to 3 days by STD-NMR analysis. A digest of the protocol:
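N-His6 Pa-KdsD was expressed in E. coli M15/pREP4 (0.5 mM IPTG, 4 h), Ni-NTA purified (>95%). Ligand at 5 mM with enzyme in PBS pH 7.0, 25 °C, sampled after 0, 2 and 3 days. STD: 50 ms Gaussian pulses, 3 s saturation, on-resonance 7.9 ppm, off-resonance 40 ppm, 2 ms T1ρ filter; free-ligand reference spectra.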

Assay [2] concerns Escherichia coli. The assay can be described thus: Antibacterial activity against Escherichia coli K-12 BW25113 after 18 to 20 hrs by broth microdilution test. In kind it is functional. Summed up:
(§1)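 Broth microdilution in Mueller–Hinton broth: compounds in triplicate serial dilutions from 2 mM downward, inoculum about 5 × 10⁵ cfu mL⁻¹, 18–20 h at 37 °C. MIC was taken as the lowest concentration inhibiting growth. The wild-type strain was run without glucose 6-phosphate.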
(In general: Broth dilution looks for growth in wells or tubes with falling amounts of substance.)

The subject of assay [3] is Pseudomonas aeruginosa. In words: Antibacterial activity against Pseudomonas aeruginosa PAO1 ATCC 15692 after 18 to 20 hrs by broth microdilution test. Format: functional. Summed up:
as §1

In assay [4] the test system is Escherichia coli. The assay can be described thus: Antibacterial activity against Escherichia coli AS19 after 18 to 20 hrs by broth microdilution test.
The test system of assay [5] is Escherichia coli. In words: Antibacterial activity against Escherichia coli K-12 BW25113 after 18 to 20 hrs by broth microdilution test in presence of glucose-6-phosphate. In kind it is functional. Summed up:
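For E. coli BW25113, broth microdilution was run with glucose 6-phosphate added. Conditions: Mueller–Hinton broth, triplicate concentrations from 2 mM downward, about 5 × 10⁵ cfu mL⁻¹ inoculum, 18–20 h at 37 °C. MIC was the lowest concentration inhibiting growth.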

For orientation: MIC means the least concentration at which growth counts as inhibited.

As for `CC(=O)O[C@H](COP(=O)(O)O)[C@@H](O)C(=O)NO`, the result in the assay with Pseudomonas aeruginosa [1] was Active.

As to `NC(=O)[C@H](O)[C@H](O)COP(=O)(O)O`, the result in the assay with Pseudomonas aeruginosa [1] was Active.

For the compound `CO[C@@H]1O[C@H](COP(=O)(O)O)[C@@H](O)[C@@H]1O`, the MIC with Escherichia coli [2] is greater than 2000 µM; against Pseudomonas aeruginosa [3] it was greater than 2000 µM; in the assay on Escherichia coli [4] it was 250 µM (≈ 61 µg/mL); in the assay on Escherichia coli [5], greater than 2000 µM.

Turning to `CO[C@@H]1O[C@H](C(=O)O)[C@@H](O)[C@@H]1O`, the minimal inhibitory concentration (MIC) was greater than 2000 µM in the assay with Escherichia coli [2], greater than 2000 µM in the assay with Pseudomonas aeruginosa [3], 250 µM (≈ 44.5 µg/mL) in the assay with Escherichia coli [4] and greater than 2000 µM with Escherichia coli [5]. Besides, the outcome in the assay with Pseudomonas aeruginosa [1] was Active.

As to `CO[C@H]1O[C@H](C(=O)O)[C@@H](O)[C@@H]1O`, the minimum inhibitory concentration (MIC) against Escherichia coli [2] is greater than 2000 µM; in the assay on Pseudomonas aeruginosa [3] it was greater than 2000 µM; in the assay with Escherichia coli [4] it was 250 µM (≈ 44.5 µg/mL); in the assay on Escherichia coli [5] it was greater than 2000 µM. For the same compound, the result in the assay with Pseudomonas aeruginosa [1] was Active.

`O=C(NO)[C@H](O)[C@H](O)COP(=O)(O)O`: the outcome in the assay on Pseudomonas aeruginosa [1] was Active.

Turning to `CO[C@H]1O[C@H](COP(=O)(O)O)[C@@H](O)[C@@H]1O`, the MIC against Escherichia coli [2] was greater than 2000 µM; against Pseudomonas aeruginosa [3], greater than 2000 µM; in the assay on Escherichia coli [4] it was 250 µM (≈ 61 µg/mL); in the assay with Escherichia coli [5] it was greater than 2000 µM.
